Calls of active or inactive are those of the source. No cut-off for these calls is given here.

As usually defined, the IC50 is the concentration that inhibits the measured activity by half. Usually GI50 stands for the concentration at which growth is held to half of that of the control. A higher GI50 goes with less potent growth inhibition. For orientation: Ki means the equilibrium dissociation constant of an inhibitor or competing ligand from its target. High values mean weaker binding, low ones tighter binding.

Assay [1] in a line: Inhibition of rice cv. Nipponbare recombinant C-terminal-His6-tagged DNA polymerase lambda expressed in Escherichia coli assessed as inhibition of incorporation of dTTP into poly(dA)/oligo(dT)18 after 60 mins. More on the design: species or system Oryza sativa. Summed up: (§1)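 Compound in DMSO was sonicated for 30 s, then held with enzyme (0.05 units final) at 0 °C for 10 min in 50 mM Tris-HCl pH 7.5, 1 mM DTT, 50% glycerol, 0.1 mM EDTA. The mixture was added to the standard reaction mix with poly(dA)/oligo(dT)18 (A/T = 2/1) and dTTP, 37 °C, 60 min. Activity was relative to no-inhibitor control; mean ± SE, three independent experiments.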

The nature of assay [2]: Inhibition of human DNA polymerase epsilon assessed as inhibition of incorporation of dTTP into poly(dA)/oligo(dT)18 after 60 mins. Summed up: as §1
For assay [3], the target named is T1, DNA polymerase iota (Mus musculus, UniProt Q6R3M4).
T1 sequence (Q6R3M4 whole entry): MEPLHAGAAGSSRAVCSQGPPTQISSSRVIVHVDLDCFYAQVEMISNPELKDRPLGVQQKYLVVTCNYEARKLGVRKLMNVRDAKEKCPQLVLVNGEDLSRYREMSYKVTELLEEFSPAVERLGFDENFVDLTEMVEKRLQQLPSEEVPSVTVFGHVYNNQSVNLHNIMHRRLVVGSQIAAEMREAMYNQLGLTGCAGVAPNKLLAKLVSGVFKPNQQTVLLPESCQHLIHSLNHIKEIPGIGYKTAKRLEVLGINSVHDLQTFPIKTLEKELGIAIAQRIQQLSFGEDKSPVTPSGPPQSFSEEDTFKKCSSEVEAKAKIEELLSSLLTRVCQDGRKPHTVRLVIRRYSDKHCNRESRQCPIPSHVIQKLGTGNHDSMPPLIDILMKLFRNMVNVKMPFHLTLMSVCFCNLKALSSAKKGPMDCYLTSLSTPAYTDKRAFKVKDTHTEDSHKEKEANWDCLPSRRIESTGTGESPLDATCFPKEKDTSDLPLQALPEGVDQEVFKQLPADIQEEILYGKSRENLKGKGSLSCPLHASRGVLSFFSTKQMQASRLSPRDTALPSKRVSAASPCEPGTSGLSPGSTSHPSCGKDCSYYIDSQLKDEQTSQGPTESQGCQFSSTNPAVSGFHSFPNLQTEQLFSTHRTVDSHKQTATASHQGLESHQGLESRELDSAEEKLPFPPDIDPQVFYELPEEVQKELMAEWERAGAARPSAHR
In words: Inhibition of mouse recombinant C-terminal-His6-tagged DNA polymerase iota assessed as inhibition of incorporation of dTTP into poly(dA)/oligo(dT)18 after 60 mins. Summed up: as §1

Assay [4] has as its system Escherichia coli. The experiment in a line: Inhibition of Escherichia coli polymerase DNA polymerase 1 Klenow fragment assessed as inhibition of incorporation of dTTP into activated DNA primer after 60 mins.
Assay [5] addresses DNA polymerase eta (Homo sapiens) (UniProt Q9Y253). The experiment in a line: Inhibition of C-terminal-His6-tagged human pol eta expressed in Escherichia coli assessed as inhibition of incorporation of dTTP into poly(dA)/oligo(dT)18 after 60 mins.
Assay [6] can be described thus: Inhibition of calf DNA primase of polymerase alpha. Set-up: species or system Bos taurus.
Assay [7] deals with HCT-116. In words: Cell cycle arrest in human HCT116 cells assessed as accumulation at S-phase at GI50 by tritiated thymidine incorporation assay. Type of assay: functional, cell-based. (In general: Incorporation of labelled thymidine or its analogues reports DNA synthesis.)
In assay [8] the target is DNA-directed DNA/RNA polymerase mu (Homo sapiens, UniProt Q9NP87). The experiment in a line: Inhibition of human His-tagged recombinant DNA polymerase mu expressed in Escherichia coli BL21 assessed as inhibition of incorporation of dTTP into poly(dA)/oligo(dT)18 after 60 mins. Summed up:
as §1

Assay [9] relates to A549. The experiment in a line: Growth inhibition of human A549 cells after 24 hrs by WST-1 assay. Type of assay: functional. To be noted: A549, 24 h. Summed up:
(§2)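 Cancer cells were grown in McCoy's 5A with 10% FBS and penicillin/streptomycin, 37 °C, 5% CO2. Cells were seeded at 1 × 10^4 per well, cultured 12 h, then given compound (10 mM DMSO stock diluted in medium, 0.5% DMSO) for 24 h. WST-1 was added for 4 h and absorbance read at 450/630 nm. GI50 given as mean ± SE, five independent experiments.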

Assay [10] addresses Inosine-5'-monophosphate dehydrogenase 2 (Mus musculus, UniProt P24547). In words: Inhibition of mouse IMP dehydrogenase 2.
Assay [11] addresses Polynucleotide kinase (Enterobacteria phage T4, UniProt P06855). The experiment in a line: Inhibition of T4 arnN8l pseT 1 polynucleotide kinase assessed as inhibition of Salmon sperm DNA phosphorylation using [gamma32P]ATP by liquid scintillation counting. Set-up: species or system Tequatrovirus T4.
For assay [12], the system named is BALL-1. In words: Growth inhibition of human BALL-1 cells after 24 hrs by WST-1 assay. Type of assay: functional. As to conditions: BALL-1, 24 h. Summed up: as §2
(In general: Tetrazolium assays rely on reduction of a dye to a coloured formazan, in cell work by metabolically active cells.)

Assay [13] is described as follows: Inhibition of Escherichia coli polymerase DNA polymerase 1 klenow fragment assessed as inhibition of incorporation of dTTP into poly(dA)/oligo(dT)18 after 60 mins. Summed up: as §1
In assay [14] the test system is Oryza sativa. The experiment in a line: Inhibition of rice cv. Nipponbare recombinant C-terminal-His6-tagged DNA polymerase lambda expressed in Escherichia coli assessed as inhibition of incorporation of dTTP into activated DNA primer after 60 mins.
Assay [15] addresses T2, DNA polymerase lambda (Homo sapiens, UniProt Q9UGP5).
T2 sequence (Q9UGP5 whole entry): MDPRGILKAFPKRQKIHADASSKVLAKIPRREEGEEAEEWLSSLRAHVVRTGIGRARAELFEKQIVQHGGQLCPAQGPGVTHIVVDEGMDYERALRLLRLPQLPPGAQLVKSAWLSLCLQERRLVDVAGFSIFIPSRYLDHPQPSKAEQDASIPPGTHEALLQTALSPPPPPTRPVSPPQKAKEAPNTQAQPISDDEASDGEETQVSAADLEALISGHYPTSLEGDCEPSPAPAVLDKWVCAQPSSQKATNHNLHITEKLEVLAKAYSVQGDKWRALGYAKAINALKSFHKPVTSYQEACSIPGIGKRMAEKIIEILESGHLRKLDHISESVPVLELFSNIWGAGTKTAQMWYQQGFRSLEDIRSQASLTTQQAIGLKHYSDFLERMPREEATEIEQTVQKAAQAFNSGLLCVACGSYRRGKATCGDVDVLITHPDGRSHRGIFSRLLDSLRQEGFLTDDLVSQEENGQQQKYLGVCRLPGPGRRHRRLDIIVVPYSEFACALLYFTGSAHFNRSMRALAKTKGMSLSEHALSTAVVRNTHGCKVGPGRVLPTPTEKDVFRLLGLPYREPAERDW
The experiment in a line: Inhibition of human recombinant His-tagged DNA polymerase lambda expressed in Escherichia coli assessed as inhibition of incorporation of dTTP into poly(dA)/oligo(dT)18 after 60 mins. Summed up: as §1

Assay [16] can be described thus: Non-competitive inhibition of calf DNA polymerase alpha using ploy(dA)/oligo(dT)18 as substrate by Dixon plot analysis. More on the design: species or system Bos taurus. Summed up: (§3)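 Kinetics ran in the standard pol assay at 37 °C for 60 min. Either poly(dA)/oligo(dT)18 (A/T = 2/1) or dTTP was varied, with inhibitor at 0, 10, 20 and 30 μM. Km and Vmax came from Lineweaver–Burk plots and Ki from Dixon plots. Pol α was purified from calf thymus by immunoaffinity chromatography.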

Assay [17] in a line: Competitive inhibition of calf DNA polymerase alpha using dTTP as substrate by Dixon plot analysis. Set-up: species or system Bos taurus. Summed up: as §3

DNA-directed DNA/RNA polymerase mu, sequence (Q9NP87 whole entry): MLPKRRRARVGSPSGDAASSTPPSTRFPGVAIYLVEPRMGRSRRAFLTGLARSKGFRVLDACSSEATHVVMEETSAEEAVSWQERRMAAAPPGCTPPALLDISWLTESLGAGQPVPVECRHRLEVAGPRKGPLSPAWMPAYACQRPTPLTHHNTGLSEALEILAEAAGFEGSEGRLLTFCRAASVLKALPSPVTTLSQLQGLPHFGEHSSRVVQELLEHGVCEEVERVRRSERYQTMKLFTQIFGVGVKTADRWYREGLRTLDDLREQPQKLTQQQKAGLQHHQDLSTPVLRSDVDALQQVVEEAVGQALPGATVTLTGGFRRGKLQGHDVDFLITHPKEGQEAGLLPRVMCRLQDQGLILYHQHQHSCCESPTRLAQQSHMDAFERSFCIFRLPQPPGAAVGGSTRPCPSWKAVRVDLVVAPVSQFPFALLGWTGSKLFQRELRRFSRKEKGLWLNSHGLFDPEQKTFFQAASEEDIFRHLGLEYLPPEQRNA
DNA polymerase eta (Homo sapiens), sequence (Q9Y253 whole entry, looked up): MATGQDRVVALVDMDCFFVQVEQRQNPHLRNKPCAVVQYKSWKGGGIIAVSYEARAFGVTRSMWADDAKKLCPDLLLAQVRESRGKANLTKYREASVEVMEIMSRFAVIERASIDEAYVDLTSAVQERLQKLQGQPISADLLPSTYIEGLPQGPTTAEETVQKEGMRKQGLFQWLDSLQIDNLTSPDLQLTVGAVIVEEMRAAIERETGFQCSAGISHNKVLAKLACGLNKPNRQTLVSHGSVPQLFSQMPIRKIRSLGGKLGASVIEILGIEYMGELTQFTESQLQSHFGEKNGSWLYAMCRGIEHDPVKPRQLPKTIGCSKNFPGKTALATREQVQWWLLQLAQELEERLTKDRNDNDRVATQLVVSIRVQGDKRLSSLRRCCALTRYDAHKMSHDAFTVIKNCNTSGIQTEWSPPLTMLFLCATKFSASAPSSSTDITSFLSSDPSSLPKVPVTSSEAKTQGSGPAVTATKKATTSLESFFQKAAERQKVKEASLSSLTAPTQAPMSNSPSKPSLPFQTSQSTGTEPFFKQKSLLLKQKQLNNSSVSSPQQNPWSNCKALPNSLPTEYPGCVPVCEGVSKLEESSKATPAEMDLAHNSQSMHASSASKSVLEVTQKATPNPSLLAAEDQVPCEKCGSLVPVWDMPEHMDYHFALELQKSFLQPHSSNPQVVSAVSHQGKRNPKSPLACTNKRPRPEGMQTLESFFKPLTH
Polynucleotide kinase, sequence (P06855 whole entry, looked up): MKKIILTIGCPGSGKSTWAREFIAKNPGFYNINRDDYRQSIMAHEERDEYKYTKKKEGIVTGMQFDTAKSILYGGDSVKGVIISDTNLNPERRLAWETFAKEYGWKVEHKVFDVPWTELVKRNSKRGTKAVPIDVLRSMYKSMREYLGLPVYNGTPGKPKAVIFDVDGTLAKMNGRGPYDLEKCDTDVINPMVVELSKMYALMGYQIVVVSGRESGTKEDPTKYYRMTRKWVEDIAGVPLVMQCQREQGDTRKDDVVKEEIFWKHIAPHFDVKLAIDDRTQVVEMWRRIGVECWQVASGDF
Inosine-5'-monophosphate dehydrogenase 2, sequence (P24547 whole entry): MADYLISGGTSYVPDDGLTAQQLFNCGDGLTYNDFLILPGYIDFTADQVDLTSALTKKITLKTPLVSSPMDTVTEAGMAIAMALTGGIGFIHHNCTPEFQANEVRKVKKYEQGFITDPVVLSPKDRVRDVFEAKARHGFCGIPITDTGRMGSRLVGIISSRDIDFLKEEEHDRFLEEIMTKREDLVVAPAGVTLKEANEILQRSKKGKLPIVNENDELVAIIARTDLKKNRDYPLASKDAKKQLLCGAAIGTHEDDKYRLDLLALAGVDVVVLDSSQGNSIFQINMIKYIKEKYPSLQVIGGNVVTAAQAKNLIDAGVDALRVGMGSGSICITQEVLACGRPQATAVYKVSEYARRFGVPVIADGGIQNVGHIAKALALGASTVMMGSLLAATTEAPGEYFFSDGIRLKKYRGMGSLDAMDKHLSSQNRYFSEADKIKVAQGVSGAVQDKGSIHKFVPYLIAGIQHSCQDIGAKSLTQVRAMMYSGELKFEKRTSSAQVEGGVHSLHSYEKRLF

With `C/C=C/C1=CC2=CC(=O)[C@@](C)(O)[C@@H](OC(=O)c3c(C)cc(O)cc3O)[C@@H]2CO1`, the concentration for half-maximal inhibition (IC50) was over 200 µM in assay [1]; 65.6 µM in assay [2]; 63.8 µM in assay [3]; 63.1 µM in assay [5]; over 200 µM in assay [6]; over 200 µM in assay [8]. The IC50 in assay [10], in [11], in assay [13] and in assay [15] was over 200 µM in each case. Also, the inhibition entry in [4] and in [14] was “inactive” in each case. Moreover, in assay [7], the outcome was Active. The concentration for 50% growth inhibition (GI50) in assay [9] worked out at 65.7 µM; in assay [12], 62 µM.
Consider `C/C=C/C1=CC2=CC(=O)[C@@](C)(OC(=O)c3c(C)cc(O)cc3O)[C@@H](O)[C@@H]2CO1` [PINOPHILIN A], for which the Ki turned out to be 13.8 µM in [16] and 9.6 µM in [17]. In addition, the half-inhibitory concentration (IC50) in assay [1] was over 200 µM; in assay [2], 52 µM; in [3] it was 50.2 µM; in [5] it was 50.9 µM; in assay [6], over 200 µM; in assay [8] it was over 200 µM. Besides, the IC50 in assay [10], in assay [11], in assay [13] and in [15] was over 200 µM in each case. Besides, the inhibition result in assay [4] and in assay [14] was “inactive” in each case. Besides, in assay [7], the outcome was Active. The GI50 in assay [9] was 52.5 µM; in assay [12] it was 50.2 µM.
In the case of `Cc1cc(O)cc(O)c1C(=O)O[C@H]1[C@@H]2COC(/C=C/CO)=CC2=CC(=O)[C@@]1(C)O` [PINOPHILIN B], the IC50 in [1] is over 200 µM; in assay [2] it was 93.9 µM; in [3] it was 91 µM; in [5], 92.1 µM; in assay [6], over 200 µM; in assay [8], over 200 µM. Also, the IC50 in assay [10], in [11], in assay [13] and in assay [15] was over 200 µM each time. Moreover, the inhibition result in assay [4] and in assay [14] was “inactive” in each case. Besides, the result in assay [7] was Active. In addition, the concentration for 50% growth inhibition (GI50) in assay [9] stood at 93.1 µM; in assay [12], 90.4 µM.
